Results published in ChEMBL document CHEMBL1134955, “Identification and structure-activity studies of novel ultrashort-acting benzodiazepine receptor agonists” (Bioorg Med Chem Lett, 2002).

What was measured:
[1] = target: GABA-A receptor; anion channel; assay: Binding affinity to rat benzodiazepine receptor; type: protein-complex assay
In short: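 Rat BZD receptor membranes incubated with 2 nM [3H]-flunitrazepam and test ligand for 90 min at 4 °C in 50 mM Tris–HCl pH 7.4 with 150 mM NaCl. Twelve-point curves made by 3-fold serial dilution from DMSO stocks, final DMSO ≤0.4%. Nonspecific binding taken with 2'-chlorodiazepam. Filtration through GF/B, ice-cold Tris washes, scintillation counting. Triplicates, at least three runs; Ki reported in nM.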

Rattus norvegicus [2] = assay: Loss of righting reflex recovery time (initial) in rat was determined when treated with a dose of 30 mg/Kg; type: functional, organism-based
In short: (§1)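 Rats given an iv bolus in 50% PEG/25% EtOH/25% saline. Scored for time to LRR onset, initial recovery (rights itself three consecutive times) and total recovery (walks without ataxia and pulls up three times when hung from a horizontal wire), in min.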

Rattus norvegicus [3] = assay: Loss of righting reflex recovery time (total) in rat was determined when treated with a dose of 30 mg/Kg; type: functional, organism-based; in short: as §1
[4] = target: GABA-A receptor; anion channel (Rattus norvegicus) (UniProt O09028+P15431+P18506+P18508+P19969+P20236+P23574+P23576+P28471+P28473+P30191+P62813+P63079+P63138+Q91ZM7+Q9ES14); assay: Ratio between Ki value (acid) / Ki value (ester) was determined; type: protein-complex assay
In short: (§2)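 Ki of the acid divided by Ki of the matching ester. Both Ki values come from [3H]-flunitrazepam displacement at rat BZD receptor membranes (2 nM radioligand, 90 min, 4 °C, Tris–HCl pH 7.4 with NaCl), with triplicate 12-point curves.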

[5] = Ratio between Ki (acid) / Ki (ester) was determined; in short: as §2

COC(=O)CC[C@@H]1N=C(c2ccccc2F)c2ccccc2NC1=O
Ki [1]: 92 nM

COC(=O)CC[C@@H]1N=C(c2ccccc2F)c2cc(Br)ccc2NC1=O
Ki [1]: 3 nM
Recovery time (Rattus norvegicus [2]): 22 min
Recovery time (Rattus norvegicus [3]): 30 min
Ratio [4]: 431

O=C(C[C@@H]1N=C(c2ccccc2F)c2cc(Cl)ccc2NC1=O)OCc1ccncc1
Ki [1]: 289 nM

O=C(CC[C@@H]1N=C(c2ccccc2F)c2cc(Cl)ccc2NC1=O)OCc1ccccc1
Ki [1]: 29 nM
Recovery time (Rattus norvegicus [2]): 8 min
Recovery time (Rattus norvegicus [3]): 19 min
Ratio [4]: 143

COC(=O)CN[C@H]1N=C(c2ccccc2Cl)c2cc(Cl)ccc2NC1=O
Ki [1]: 23 nM
Ratio [4]: 172

O=C(CC[C@@H]1N=C(c2ccccc2)c2cc(Cl)ccc2NC1=O)OCc1ccccc1
Ki [1]: 200 nM
Recovery time (Rattus norvegicus [2]): 15 min
Recovery time (Rattus norvegicus [3]): 22 min

COC(=O)CNC1N=C(c2ccccc2Cl)c2cc(Cl)ccc2NC1=O (centres undefined)
Ki [1]: 53 nM
Ratio [4]: 35

CCCCOC(=O)CC[C@@H]1N=C(c2ccccc2F)c2cc(Cl)ccc2NC1=O
Ki [1]: 242 nM
Recovery time (Rattus norvegicus [2]): 15 min
Recovery time (Rattus norvegicus [3]): 25 min
Ratio [4]: 17

COC(=O)CC[C@H]1N=C(c2ccccc2F)c2cc(Cl)ccc2NC1=O
Ki [1]: 741 nM
Recovery time (Rattus norvegicus [2]): 2 min
Recovery time (Rattus norvegicus [3]): 4 min

O=C(CC[C@@H]1N=C(c2ccccc2F)c2ccccc2NC1=O)OCc1ccccc1
Ki [1]: 163 nM

CC(C)OC(=O)CC[C@@H]1N=C(c2ccccc2F)c2cc(Cl)ccc2NC1=O
Ki [1]: 39 nM
Ratio [4]: 108

O=C(C[C@@H]1N=C(c2ccccc2)c2cc(Cl)ccc2NC1=O)OCc1ccccc1
Ki [1]: 1450 nM
Recovery time (Rattus norvegicus [2]): 4 min
Recovery time (Rattus norvegicus [3]): 14 min

COC(=O)CC[C@@H]1N=C(c2ccccc2F)c2cc([N+](=O)[O-])ccc2NC1=O
Ki [1]: 7 nM

CN1C(=O)CN=C(c2ccccc2)c2cc(Cl)ccc21
Recovery time (Rattus norvegicus [2]): 5 min
Recovery time (Rattus norvegicus [3]): 82 min

O=C(CC[C@@H]1N=C(c2ccccc2F)c2cc(Cl)ccc2NC1=O)OCc1ccncc1
Ki [1]: 34 nM
Ratio [4]: 124

COC(=O)CCC[C@@H]1N=C(c2ccccc2F)c2cc(Cl)ccc2NC1=O
Ki [1]: 3 nM
Ratio [4]: 186

COC(=O)CN[C@@H]1N=C(c2ccccc2Cl)c2cc(Cl)ccc2NC1=O
Ki [1]: 480 nM
Ratio [4]: 9

CCOC(=O)C[C@@H]1N=C(c2ccccc2F)c2cc(Cl)ccc2NC1=O
Ki [1]: 45 nM
Ratio [4]: 297

COC(=O)CCN[C@@H]1N=C(c2ccccc2Cl)c2cc(Cl)ccc2NC1=O
Ki [1]: 189 nM
Ratio [4]: 1

COC(=O)CC[C@@H]1N=C(c2ccccc2F)c2cc(Cl)ccc2NC1=O
Ki [1]: 7 nM
Recovery time (Rattus norvegicus [2]): 9 min
Recovery time (Rattus norvegicus [3]): 24 min
Ratio [4]: 984

O=C(C[C@@H]1N=C(c2ccccc2F)c2cc(Cl)ccc2NC1=O)OCc1ccccc1
Ki [1]: 176 nM
Recovery time (Rattus norvegicus [2]): 13 min
Recovery time (Rattus norvegicus [3]): 17 min
Ratio [4]: 76

COC(=O)C[C@@H]1N=C(c2ccccc2F)c2cc(Cl)ccc2NC1=O
Ki [1]: 81 nM
Ratio [5]: 165

O=C(CC[C@@H]1N=C(c2ccccc2)c2cc([N+](=O)[O-])ccc2NC1=O)OCc1ccccc1
Ki [1]: 124 nM
Recovery time (Rattus norvegicus [2]): 2 min
Recovery time (Rattus norvegicus [3]): 3 min
Ratio [4]: 91

COC(=O)CCNC1N=C(c2ccccc2Cl)c2cc(Cl)ccc2NC1=O (centres undefined)
Ki [1]: 17 nM
Ratio [4]: 17

Cc1ncc2n1-c1ccc(Cl)cc1C(c1ccccc1F)=NC2 [MIDAZOLAM]
Ki [1]: 2 nM
Recovery time (Rattus norvegicus [2]): 23 min
Recovery time (Rattus norvegicus [3]): 121 min

O=C(C[C@H]1N=C(c2ccccc2)c2cc(Cl)ccc2NC1=O)OCc1ccccc1
Ki [1]: 100000 nM

COC(=O)CC[C@@H]1N=C(c2ccccc2)c2cc([N+](=O)[O-])ccc2NC1=O
Ki [1]: 118 nM
Recovery time (Rattus norvegicus [2]): 2 min
Recovery time (Rattus norvegicus [3]): 14 min
Ratio [4]: 95

COC(=O)CCN[C@H]1N=C(c2ccccc2Cl)c2cc(Cl)ccc2NC1=O
Ki [1]: 3 nM
Ratio [4]: 130
